Experimental data from article PMC4492447 (Journal of medicinal chemistry, 2012).

Columns and labels:
[1] = SD rats, 2–3 h postdose; cited from earlier work
CB1 [2] = molecular target: T1, CB1 (Homo sapiens, UniProt P21554); assay type: cell-based
MDCK-mdr1 cells = test: MDCK-mdr1 permeability assay; assay type: in vitro ADME, canine; settings: apical to basal, 10 μM, 1 h at 37 °C
Summary of the method: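 MDCK cells transfected with human MDR1 grown on filters for 4 days to confluence in DMEM/F12 with 10% FBS and antibiotics. Test compound added apically in HBSS with 25 mM D-glucose, HEPES-buffered to pH 7.4. Apical and basal samples collected, dried under nitrogen, and quantified by LC-MS/MS in MRM mode. Percent transfer apical to basal reported; mean of 2–3 measurements.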

[3] = pharmacokinetic evaluation in vivo, plasma and brain levels after oral dosing; design: species or system Sprague–Dawley rats
[4] = metabolic stability in human hepatic S9 fraction; assay type: in vitro ADME
Summary of the method: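 Pooled mixed-gender human hepatic S9 at 1 mg/mL, test compound at 10 μM final. Buffer: 50 mM potassium phosphate pH 7.4, 3 mM MgCl2, NADPH-regenerating system (1 mM NADP, 5 mM glucose-6-phosphate, 1 unit/mL G6PDH). Triplicates sampled at 0, 15, 30, 60, 120 min. Stopped with 3 vol acetonitrile; LC-MS/MS against standard curves in blank matrix. Read-out is percent remaining.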

CB1 [5] = molecular target: T1, CB1; assay type: binding; settings: selectivity, [3H]CP55940 displacement

T1 sequence (P21554 whole entry): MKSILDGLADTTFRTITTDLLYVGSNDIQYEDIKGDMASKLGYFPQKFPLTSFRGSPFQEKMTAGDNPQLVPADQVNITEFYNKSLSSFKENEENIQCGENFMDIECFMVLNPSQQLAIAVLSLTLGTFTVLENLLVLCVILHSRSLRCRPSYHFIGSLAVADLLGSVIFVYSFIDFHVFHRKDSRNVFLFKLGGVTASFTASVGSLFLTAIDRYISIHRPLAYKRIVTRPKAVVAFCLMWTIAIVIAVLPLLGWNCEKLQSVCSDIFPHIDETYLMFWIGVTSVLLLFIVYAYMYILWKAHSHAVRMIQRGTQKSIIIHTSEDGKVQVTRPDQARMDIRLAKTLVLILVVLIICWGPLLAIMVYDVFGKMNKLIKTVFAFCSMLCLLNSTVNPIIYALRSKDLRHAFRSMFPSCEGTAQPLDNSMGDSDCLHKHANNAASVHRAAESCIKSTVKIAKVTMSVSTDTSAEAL

| Structure (SMILES) | Kb (CB1 [2]) [nM] | other results |
| --- | --- | --- |
| CCNC1(C(N)=O)CCN(c2ncnc3c2nc(-c2ccccc2Cl)n3-c2ccc(Cl)cc2)CC1 [Compound 2, otenabant] |  | brain exposure [1]: ~33% |
| CC(C)(C)OC(=O)NC1(c2ccccc2)CCN(c2ncnc3c2nc(-c2ccccc2Cl)n3-c2ccc(Cl)cc2)CC1 [Compound 10, tert-Butyl N-{1-[8-(2-chlorophenyl)-9-(4-chlorophenyl)-9H-purin-6-yl]-4-phenylpiperidin-4-yl}carbamate] | 3.9 | MDCK-mdr1 A to B (MDCK-mdr1 cells): <1% |
| NC1(c2ccccc2)CCN(c2ncnc3c2nc(-c2ccccc2Cl)n3-c2ccc(Cl)cc2)CC1 [Compound 11, 1-[8-(2-Chlorophenyl)-9-(4-chlorophenyl)-9H-purin-6-yl]-4-phe-nylpiperidin-4-amine] | 15.9 | MDCK-mdr1 A to B (MDCK-mdr1 cells): <1% |
| CS(=O)(=O)NC1(c2ccccc2)CCN(c2ncnc3c2nc(-c2ccccc2Cl)n3-c2ccc(Cl)cc2)CC1 [Compound 12, N-{1-[8-(2-Chlorophenyl)-9-(4-chlorophenyl)-9H-purin-6-yl]-4-phenylpiperidin-4-yl}methanesulfonamide] |  | MDCK-mdr1 A to B (MDCK-mdr1 cells): <1%; brain penetration (in words) ([3]; SD rats, 10 mg/kg oral): limited brain penetration; time post dose of maximum concentration ([3]; SD rats, 10 mg/kg oral): 240 min; clearance (in words) ([3]; oral dosing in rats, 10 mg/kg): favorable clearance; oral absorption (in words) ([3]; oral dosing in rats, 10 mg/kg): excellent oral absorption |
| CC(C)(C)NC(=O)NC1(c2ccccc2)CCN(c2ncnc3c2nc(-c2ccccc2Cl)n3-c2ccc(Cl)cc2)CC1 [Compound 13a, 3-tert-Butyl-1-{1-[8-(2-chlorophenyl)-9-(4-chlorophenyl)-9H-purin-6-yl]-4-phenylpiperidin-4-yl}urea] | 19.2 | MDCK-mdr1 A to B (MDCK-mdr1 cells): <1%; metabolism in S9 fraction (in words) [4]: significant metabolism |
| CCNC(=O)NC1(c2ccccc2)CCN(c2ncnc3c2nc(-c2ccccc2Cl)n3-c2ccc(Cl)cc2)CC1 [Compound 13b, 1-{1-[8-(2-Chlorophenyl)-9-(4-chlorophenyl)-9H-purin-6-yl]-4-phenylpiperidin-4-yl}-3-ethylurea] | 443 |  |
| CCCCNC(=O)NC1(c2ccccc2)CCN(c2ncnc3c2nc(-c2ccccc2Cl)n3-c2ccc(Cl)cc2)CC1 [Compound 13e, 3-Butyl-1-{1-[8-(2-chlorophenyl)-9-(4-chlorophenyl)-9H-purin-6-yl]-4-phenylpiperidin-4-yl}urea] | 62 |  |
| CCOC(=O)CNC(=O)NC1(c2ccccc2)CCN(c2ncnc3c2nc(-c2ccccc2Cl)n3-c2ccc(Cl)cc2)CC1 [Compound 13f, Ethyl 2-[({1-[8-(2-chlorophenyl)-9-(4-chlorophenyl)-9H-purin-6-yl]-4-phenylpiperidin-4-yl}carbamoyl)amino]acetate] | 171 |  |
| O=C(NC1CCCCC1)NC1(c2ccccc2)CCN(c2ncnc3c2nc(-c2ccccc2Cl)n3-c2ccc(Cl)cc2)CC1 [Compound 13g, 3-{1-[8-(2-Chlorophenyl)-9-(4-chlorophenyl)-9H-purin-6-yl]-4-phenylpiperidin-4-yl}-1-cyclohexylurea] | 199 |  |
| CCCCNC(=O)N1CCC(Nc2ncnc3c2nc(-c2ccccc2Cl)n3-c2ccc(Cl)cc2)CC1 [Compound 14f, N-Butyl-4-{[8-(2-chlorophenyl)-9-(4-chlorophenyl)-9H-purin-6-yl]amino}piperidine-1-carboxamide] |  | CB2/CB1 Ki ratio (CB1 [5]): >5 |
| CCCCNC(=O)NC1CCN(c2ncnc3c2nc(-c2ccccc2Cl)n3-c2ccc(Cl)cc2)CC1 [Compound 17f, 3-Butyl-1-{1-[8-(2-chlorophenyl)-9-(4-chlorophenyl)-9H-purin-6-yl]piperidin-4-yl}urea] | 49 |  |
| CS(=O)(=O)NC1CCN(c2ncnc3c2nc(-c2ccccc2Cl)n3-c2ccc(Cl)cc2)CC1 [Compound 17h, N-{1-[8-(2-Chlorophenyl)-9-(4-chlorophenyl)-9H-purin-6-yl]-piperidin-4-yl}methanesulfonamide] | 71 |  |

Continued, in another order:

| Kb (CB1 [2]) [nM] | Structure (SMILES) | other results |
| --- | --- | --- |
| 5710 | Clc1ccc(-n2c(-c3ccccc3Cl)nc3c(NC4CCNCC4)ncnc32)cc1 [Compound 14b, 8-(2-Chlorophenyl)-9-(4-chlorophenyl)-N-(piperidin-4-yl)-9H-purin-6-amine] |  |
| 1150 | CCNC(=O)N1CCC(Nc2ncnc3c2nc(-c2ccccc2Cl)n3-c2ccc(Cl)cc2)CC1 [Compound 14c, 4-{[8-(2-Chlorophenyl)-9-(4-chlorophenyl)-9H-purin-6-yl]amino}-N-ethylpiperidine-1-carboxamide] |  |
| 495 | CC(C)NC(=O)N1CCC(Nc2ncnc3c2nc(-c2ccccc2Cl)n3-c2ccc(Cl)cc2)CC1 [Compound 14d, 4-{[8-(2-Chlorophenyl)-9-(4-chlorophenyl)-9H-purin-6-yl]amino}-N-(propan-2-yl)piperidine-1-carboxamide] |  |
| 1960 | CCCNC(=O)N1CCC(Nc2ncnc3c2nc(-c2ccccc2Cl)n3-c2ccc(Cl)cc2)CC1 [Compound 14e, 4-{[8-(2-Chlorophenyl)-9-(4-chlorophenyl)-9H-purin-6-yl]amino}-N-propylpiperidine-1-carboxamide] |  |
| 1650 | CS(=O)(=O)N1CCC(Nc2ncnc3c2nc(-c2ccccc2Cl)n3-c2ccc(Cl)cc2)CC1 [Compound 14g, 8-(2-Chlorophenyl)-9-(4-chlorophenyl)-N-(1-methanesulfonylpiperidin-4-yl)-9H-purin-6-amine] |  |
| 1500 | CCNC(=O)N1CCC[C@@H](Nc2ncnc3c2nc(-c2ccccc2Cl)n3-c2ccc(Cl)cc2)C1 [Compound 15c, (3R)-3-{[8-(2-Chlorophenyl)-9-(4-chlorophenyl)-9H-purin-6-yl]-amino}-N-ethylpiperidine-1-carboxamide] |  |
| 920 | CC(=O)N1CCC[C@@H](Nc2ncnc3c2nc(-c2ccccc2Cl)n3-c2ccc(Cl)cc2)C1 [Compound 15d, 1-[(3R)-3-{[8-(2-Chlorophenyl)-9-(4-chlorophenyl)-9H-purin-6-yl]-amino}piperidin-1-yl]ethan-1-one] |  |
| 346 | CS(=O)(=O)N1CCC[C@@H](Nc2ncnc3c2nc(-c2ccccc2Cl)n3-c2ccc(Cl)cc2)C1 [Compound 15e, 8-(2-Chlorophenyl)-9-(4-chlorophenyl)-N-[(3R)-1-methanesulfonylpiperidin-3-yl]-9H-purin-6-amine] |  |
| 1150 | CCNC(=O)N1CCC[C@H](Nc2ncnc3c2nc(-c2ccccc2Cl)n3-c2ccc(Cl)cc2)C1 [Compound 16c, (3S)-3-{[8-(2-Chlorophenyl)-9-(4-chlorophenyl)-9H-purin-6-yl]-amino}-N-ethylpiperidine-1-carboxamide] |  |
| 4450 | CC(=O)N1CCC[C@H](Nc2ncnc3c2nc(-c2ccccc2Cl)n3-c2ccc(Cl)cc2)C1 [Compound 16d, 1-[(3S)-3-{[8-(2-Chlorophenyl)-9-(4-chlorophenyl)-9H-purin-6-yl]-amino}piperidin-1-yl]ethan-1-one] |  |
| 6040 | CS(=O)(=O)N1CCC[C@H](Nc2ncnc3c2nc(-c2ccccc2Cl)n3-c2ccc(Cl)cc2)C1 [Compound 16e, 8-(2-Chlorophenyl)-9-(4-chlorophenyl)-N-[(3S)-1-methanesulfonylpiperidin-3-yl]-9H-purin-6-amine] |  |
| 149 | CCNC(=O)NC1CCN(c2ncnc3c2nc(-c2ccccc2Cl)n3-c2ccc(Cl)cc2)CC1 [Compound 17c, 1-{1-[8-(2-Chlorophenyl)-9-(4-chlorophenyl)-9H-purin-6-yl]-piperidin-4-yl}-3-ethylurea] |  |
| 133 | CC(C)NC(=O)NC1CCN(c2ncnc3c2nc(-c2ccccc2Cl)n3-c2ccc(Cl)cc2)CC1 [Compound 17d, 1-{1-[8-(2-Chlorophenyl)-9-(4-chlorophenyl)-9H-purin-6-yl]-piperidin-4-yl}-3-(propan-2-yl)urea] |  |
| 132 | CCCNC(=O)NC1CCN(c2ncnc3c2nc(-c2ccccc2Cl)n3-c2ccc(Cl)cc2)CC1 [Compound 17e, 1-{1-[8-(2-chlorophenyl)-9-(4-chlorophenyl)-9H-purin-6-yl]-piperidin-4-yl}-3-propylurea] |  |
| 631 | CC(=O)NC1CCN(c2ncnc3c2nc(-c2ccccc2Cl)n3-c2ccc(Cl)cc2)CC1 [Compound 17g, N-{1-[8-(2-Chlorophenyl)-9-(4-chlorophenyl)-9H-purin-6-yl]-piperidin-4-yl}acetamide] |  |
